ChEMBL document CHEMBL3227993, “Studies on 3-substituted 1,2-benzisoxazole derivatives. 6. Syntheses of 3-(sulfamoylmethyl)-1,2-benzisoxazole derivatives and their anticonvulsant activities” (J Med Chem, 1979)
The source made the active and inactive calls. The calls are words filed in the database; no cut-off is given here.

Assays:
Mus musculus [1] = experiment: Anticonvulsant activity in po dosed STD-dd mouse assessed as protection against hind-limb extensor component of maximal electroshock seizure administered via gavage measured 2 hrs after drug dosing; format: functional
Outline: (§1)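 Mice dosed by gavage as a suspension in 5% tragacanth solution. Maximal electroshock was given as 60-Hz, 25-mA current for 0.2 s through corneal electrodes, 2 h after dosing. Protection was scored as prevention of hind-limb extension. Preliminary screen used 100 mg/kg. For ED50, groups of ten mice per dose level at ≥4 dose levels, with values calculated by Litchfield–Wilcoxon.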

[2] = Neurotoxicity in po dosed STD-dd mouse assessed as muscle incoordination administered via gavage by rotarod test; format: toxicity, organism-based, Muscle tissue; conditions: in vivo
Outline: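 Gavage dosing as a suspension in 5% tragacanth solution, with ten mice per dose level at ≥4 levels. Rotarod test 2 h after dosing used a horizontal rod 2.5 cm in diameter rotating at 11 rpm. Minimal neurotoxicity end point was muscle incoordination, i.e. inability to stay on the rod. NTD50 was calculated by Litchfield–Wilcoxon.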

Mus musculus [3] = experiment: Anticonvulsant activity in STD-dd mouse assessed as protection against hind-limb extensor component of maximal electroshock seizure at 100 mg/kg, po administered via gavage measured 2 hrs after drug dosing; format: functional, organism-based; set-up: dose 100 mg/kg; outline: as §1

| SMILES | ED50 (Mus musculus [1]) | TD50 [2] | Activity (Mus musculus [3]) |
| --- | --- | --- | --- |
| CCNS(=O)(=O)Cc1noc2ccc(F)cc12 | 32 mg/kg | 200 mg/kg | – |
| NS(=O)(=O)Cc1noc2ccc([N+](=O)[O-])cc12 | – | – | inactive |
| CN(C)S(=O)(=O)Cc1noc2ccc(Br)cc12 | 45 mg/kg | 100 mg/kg | – |
| NS(=O)(=O)Cc1noc2ccc(F)cc12 | 15 mg/kg | – | – |
| CC(C)NS(=O)(=O)Cc1noc2ccc(Br)cc12 | 22 mg/kg | 93 mg/kg | – |
| O=S(=O)(Cc1noc2ccccc12)N1CCOCC1 | – | – | inactive |
| CCC1(CC)C(=O)NC(=O)N(C)C1=O [METHARBITAL] | 60.8 mg/kg | 87.9 mg/kg | – |
| O=S(=O)(Cc1noc2ccccc12)N1CCN(Cc2ccccc2)CC1 | – | – | inactive |
| CN1CCN(S(=O)(=O)Cc2noc3ccccc23)CC1 | 57 mg/kg | – | – |
| NS(=O)(=O)CCc1noc2ccccc12 | 26 mg/kg | – | – |
| O=S(=O)(Cc1noc2ccccc12)N1CCN(c2ccccc2)CC1 | – | – | inactive |
| O=C1NC(=O)C(c2ccccc2)(c2ccccc2)N1 [PHENYTOIN] | 10 mg/kg | 111 mg/kg | – |
| CN1CCN(S(=O)(=O)Cc2noc3ccc(F)cc23)CC1 | 100 mg/kg | 142 mg/kg | – |
| NNS(=O)(=O)Cc1noc2ccccc12 | – | – | inactive |
| CCCNS(=O)(=O)Cc1noc2ccccc12 | – | – | inactive |
| CNS(=O)(=O)Cc1noc2ccc(Br)cc12 | 15 mg/kg | – | – |
| CCNS(=O)(=O)Cc1noc2ccc(Cl)cc12 | 21 mg/kg | – | – |
| CN1CCN(S(=O)(=O)Cc2noc3ccc(Br)cc23)CC1 | 88 mg/kg | 87 mg/kg | – |
| CNS(=O)(=O)Cc1noc2ccc(Cl)cc12 | 20 mg/kg | 60 mg/kg | – |
| CCNS(=O)(=O)Cc1noc2ccc(Br)cc12 | 18 mg/kg | 66 mg/kg | – |
| NS(=O)(=O)Cc1noc2ccc(Cl)cc12 | 14 mg/kg | 52 mg/kg | – |
| Cc1ccc2onc(CS(N)(=O)=O)c2c1 | – | – | inactive |
| CN(C)S(=O)(=O)Cc1noc2ccccc12 | 37 mg/kg | – | – |

| SMILES | ED50 (Mus musculus [1]) | TD50 [2] | Activity (Mus musculus [3]) |
| --- | --- | --- | --- |
| CN(C)NS(=O)(=O)Cc1noc2ccccc12 | – | – | inactive |
| Cc1cccc2c(CS(N)(=O)=O)noc12 | – | – | inactive |
| NS(=O)(=O)Cc1noc2ccc(Br)cc12 | 14 mg/kg | 60 mg/kg | – |
| CC(C)NS(=O)(=O)Cc1noc2ccc(F)cc12 | 38 mg/kg | 109 mg/kg | – |
| CNS(=O)(=O)Cc1noc2ccccc12 | 23 mg/kg | – | – |
| O=S(=O)(Cc1noc2ccccc12)Nc1ccccc1 | – | – | inactive |
| CN(C)S(=O)(=O)Cc1noc2ccc(F)cc12 | 32 mg/kg | 350 mg/kg | – |
| CN(C)CCCNS(=O)(=O)Cc1noc2ccccc12 | – | – | inactive |
| O=S(=O)(Cc1noc2ccccc12)N1CCCCC1 | – | – | inactive |
| NS(=O)(=O)Cc1noc2cc(F)ccc12 | 19 mg/kg | – | – |
| O=S(=O)(Cc1noc2ccccc12)NO | 32 mg/kg | – | – |
| NS(=O)(=O)CCCc1noc2ccccc12 | 39 mg/kg | – | – |
| COc1ccc2onc(CS(N)(=O)=O)c2c1 | – | – | inactive |
| NS(=O)(=O)Cc1noc2ccccc12 [ZONISAMIDE] | 20 mg/kg | – | – |
| CCNS(=O)(=O)Cc1noc2ccccc12 | 39 mg/kg | 223 mg/kg | – |
| O=S(=O)(Cc1noc2ccccc12)NCCO | – | – | inactive |
| CN(C)S(=O)(=O)Cc1noc2ccc(Cl)cc12 | 57 mg/kg | 250 mg/kg | – |
| CC(C)NS(=O)(=O)Cc1noc2ccccc12 | 56 mg/kg | 340 mg/kg | – |
| O=S(=O)(Cc1noc2ccccc12)NCc1ccccc1 | – | – | inactive |
| CNS(=O)(=O)Cc1noc2ccc(F)cc12 | 35 mg/kg | 168 mg/kg | – |
| CC(C)NS(=O)(=O)Cc1noc2ccc(Cl)cc12 | 100 mg/kg | – | – |
| COC(=O)c1ccccc1NS(=O)(=O)Cc1noc2ccccc12 | – | – | inactive |
